Measured values as given in ChEMBL document CHEMBL4130401, “Thalassosamide, a Siderophore Discovered from the Marine-Derived Bacterium Thalassospira profundimaris” (J Nat Prod, 2017).
Values after ≈ are worked out from the molar mass of the structure shown. Active and inactive are the calls of the source. The rule behind the calls is not given here.

Assays:
Mus musculus = assay: Toxicity in mouse at 80 to 160 mg/kg, ip administered as single dose; assay type: organism-based; settings: in vivo
Pseudomonas aeruginosa [1] = assay: Antibacterial activity against Pseudomonas aeruginosa ATCC 27853 infected in mouse assessed as reduction in bacterial load in thigh at 80 to 160 mg/kg, ip administered as single dose measured after 6 hrs by time kill assay; assay type: functional, organism-based
Method in brief: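 Neutropenic murine thigh infection with P. aeruginosa grown, subcultured and quantified in Mueller-Hinton broth/agar; single intraperitoneal dose (80 or 160 mg/kg) given 1 h after infection; groups of two treated and two untreated mice euthanized at 0–6 h post-dose; thigh CFU counted; mean and standard deviation from four thighs of two mice.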

Pseudomonas aeruginosa [2] = assay: Antibacterial activity against Pseudomonas aeruginosa ATCC 27853 measured after 18 hrs by dilution susceptibility test; assay type: functional
Method in brief: (§1)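 Broth dilution MIC for aerobic bacteria; compound dissolved in DMSO, serially diluted to 10 concentrations (0.25–128 μg/mL); gentamicin positive control; triplicate; six untreated media controls per plate; 35 °C for 18 h; MIC = lowest concentration preventing visible growth.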

[3] = Metal chelating activity assessed as Fe3+-compound complex formation at 5 to 1280 uM after 3 hrs by chrome azural S assay
Method in brief: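 Modified CAS assay: CTAB–CAS–Fe(III) reagent in MES buffer pH 5.6 mixed 1:1 with compound or deferoxamine mesylate in water, final concentrations 1.28 mM to 5 μM; incubated 37 °C, 3 h; colour change judged visually or absorbance change recorded.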

Pseudomonas aeruginosa [4] = assay: Antibiofilm activity against Pseudomonas aeruginosa ATCC 27853 at 16 to 64 ug/ml by crystal violet microtiter method; assay type: functional, organism-based
Escherichia coli = assay: Antibacterial activity against Escherichia coli ATCC 25922 measured after 18 hrs by dilution susceptibility test; assay type: functional; method in brief: as §1
Pseudomonas aeruginosa [5] = assay: Antibiofilm activity against Pseudomonas aeruginosa ATCC 27853 at 16 to 64 ug/ml in presence of gentamycin by crystal violet microtiter method; assay type: functional, organism-based

Compound | Activity (Mus musculus) | Activity (Pseudomonas aeruginosa [1]) | MIC (Pseudomonas aeruginosa [2]; ATCC 27853, 18 h) [µg/mL] | Activity [3] | Activity (Pseudomonas aeruginosa [4]) | MIC (Escherichia coli; ATCC 25922, 18 h) [µg/mL] | Activity (Pseudomonas aeruginosa [5]) | MIC (Pseudomonas aeruginosa [2]) [µg/mL] | MIC (Escherichia coli) [µg/mL]
C[C@@H]1CC(=O)N(O)CCCC[C@@H](NC(=O)CCC(=O)O)C(=O)O[C@H](C)CC(=O)N(O)CCCC[C@@H](NC(=O)CCC(=O)O)C(=O)O[C@H](C)CC(=O)N(O)CCCC[C@@H](NC(=O)CCC(=O)O)C(=O)O1 | Non-Toxic | Active | 64 (≈ 64.6 µM) | Active | inactive | 64 (≈ 64.6 µM) | inactive |  | 
GENTAMICIN |  |  |  |  |  |  |  | 4 | 4
CC(=O)N(O)CCCCCNC(=O)CCC(=O)N(O)CCCCCNC(=O)CCC(=O)N(O)CCCCCN |  |  |  | Active |  |  |  |  | 
